The record followed here is ChEMBL document CHEMBL1152212, “Docking study, synthesis, and in vitro evaluation of fluoro-MADAM derivatives as SERT ligands for PET imaging” (Bioorg Med Chem, 2008).

Some results are limits rather than exact numbers.

Series [1] addresses T1, Sodium-dependent serotonin transporter (Rattus norvegicus, UniProt P31652).
The nature of series [2]: Partition coefficient, log P in n-octanol/0.02 M phosphate buffer at pH 7.4. Format: physicochemical.
Series [3] addresses Sodium-dependent dopamine transporter (Homo sapiens, UniProt Q01959). As to the kind of experiment: Displacement of [3H]GBR-12935 from human cloned DAT expressed in HEK293 cells. It is filed as cell-based.
In series [4] the target is Sodium-dependent noradrenaline transporter (Homo sapiens, UniProt P23975). Nature of the series: Displacement of [3H]nisoxetine from human cloned NET expressed in HEK293 cells. Format: cell-based. (In general: In a radioligand displacement assay an active substance lowers the binding of a labelled ligand.)
Chain of Sodium-dependent noradrenaline transporter (P23975 whole entry): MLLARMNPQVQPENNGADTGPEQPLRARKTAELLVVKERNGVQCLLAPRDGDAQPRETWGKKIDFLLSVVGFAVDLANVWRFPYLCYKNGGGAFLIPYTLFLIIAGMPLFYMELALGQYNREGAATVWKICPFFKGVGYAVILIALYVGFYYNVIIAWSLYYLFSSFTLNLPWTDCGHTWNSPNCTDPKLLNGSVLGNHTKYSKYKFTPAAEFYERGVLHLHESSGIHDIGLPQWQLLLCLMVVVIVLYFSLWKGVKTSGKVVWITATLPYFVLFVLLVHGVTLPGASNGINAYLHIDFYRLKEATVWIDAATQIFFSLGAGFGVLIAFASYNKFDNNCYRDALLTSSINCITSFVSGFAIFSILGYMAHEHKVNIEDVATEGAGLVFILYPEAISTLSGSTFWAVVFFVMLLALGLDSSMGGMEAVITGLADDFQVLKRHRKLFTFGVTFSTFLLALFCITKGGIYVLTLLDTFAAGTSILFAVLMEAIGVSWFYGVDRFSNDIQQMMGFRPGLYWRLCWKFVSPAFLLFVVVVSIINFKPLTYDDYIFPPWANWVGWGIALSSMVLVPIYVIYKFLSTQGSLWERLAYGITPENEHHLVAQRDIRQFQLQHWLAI
In series [5] the target is T1, Sodium-dependent serotonin transporter. As to the kind of experiment: Displacement of [3H]MADAM from SERT in rat brain cortex membrane. It is filed as cell membranes. The procedure, abridged:
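Paroxetine defined nonspecific binding. Bound radioactivity was collected by GF/B filtration with an ice-cold wash and beta-counted. IC50 was read graphically and Ki derived by Cheng-Prusoff. Samples run in duplicate; values are the mean of four determinations.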

Series [6] has the same target. Nature of the series: Displacement of [125I]IDAM from SERT in rat brain cortex membrane. It is filed as cell membranes.
Series [7] can be described thus: Partition coefficient, log P at pH 7.4 by reverse-phase HPLC. Format: physicochemical. Conditions: octanol/water, read-out: logP. In outline: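 Indirect log P7.4 from retention time (triplicate) on a C-18 column (5 µm, 4.6 × 150 mm) eluted with methanol/0.1 M phosphate buffer pH 7.4 (50/50) at 1 mL/min. Calibrated against seven standards dissolved in mobile phase: quinoline, phenol, benzamide, chlorpromazine, hexachlorobenzene, ADAM and MADAM. Calibration equation: y = 1.438·Ln(retention time) – 0.7301, R² 0.93.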

T1 sequence (P31652 whole entry): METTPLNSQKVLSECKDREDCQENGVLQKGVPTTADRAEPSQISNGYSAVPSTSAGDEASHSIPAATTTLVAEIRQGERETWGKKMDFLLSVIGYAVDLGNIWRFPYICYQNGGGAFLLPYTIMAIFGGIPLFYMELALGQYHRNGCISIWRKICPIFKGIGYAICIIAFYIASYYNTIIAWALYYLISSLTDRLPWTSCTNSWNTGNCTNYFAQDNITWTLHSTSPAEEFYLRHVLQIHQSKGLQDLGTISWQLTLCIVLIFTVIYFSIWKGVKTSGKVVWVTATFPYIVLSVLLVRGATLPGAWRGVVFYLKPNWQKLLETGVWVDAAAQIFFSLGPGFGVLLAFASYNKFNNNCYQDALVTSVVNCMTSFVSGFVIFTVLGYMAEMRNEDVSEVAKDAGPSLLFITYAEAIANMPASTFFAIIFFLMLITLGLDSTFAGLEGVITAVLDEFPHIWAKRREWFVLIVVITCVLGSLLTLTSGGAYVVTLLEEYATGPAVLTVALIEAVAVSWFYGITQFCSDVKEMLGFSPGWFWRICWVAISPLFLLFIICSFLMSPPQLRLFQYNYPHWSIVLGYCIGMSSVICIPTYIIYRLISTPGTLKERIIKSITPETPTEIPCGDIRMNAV
Chain of Sodium-dependent dopamine transporter (Q01959 whole entry): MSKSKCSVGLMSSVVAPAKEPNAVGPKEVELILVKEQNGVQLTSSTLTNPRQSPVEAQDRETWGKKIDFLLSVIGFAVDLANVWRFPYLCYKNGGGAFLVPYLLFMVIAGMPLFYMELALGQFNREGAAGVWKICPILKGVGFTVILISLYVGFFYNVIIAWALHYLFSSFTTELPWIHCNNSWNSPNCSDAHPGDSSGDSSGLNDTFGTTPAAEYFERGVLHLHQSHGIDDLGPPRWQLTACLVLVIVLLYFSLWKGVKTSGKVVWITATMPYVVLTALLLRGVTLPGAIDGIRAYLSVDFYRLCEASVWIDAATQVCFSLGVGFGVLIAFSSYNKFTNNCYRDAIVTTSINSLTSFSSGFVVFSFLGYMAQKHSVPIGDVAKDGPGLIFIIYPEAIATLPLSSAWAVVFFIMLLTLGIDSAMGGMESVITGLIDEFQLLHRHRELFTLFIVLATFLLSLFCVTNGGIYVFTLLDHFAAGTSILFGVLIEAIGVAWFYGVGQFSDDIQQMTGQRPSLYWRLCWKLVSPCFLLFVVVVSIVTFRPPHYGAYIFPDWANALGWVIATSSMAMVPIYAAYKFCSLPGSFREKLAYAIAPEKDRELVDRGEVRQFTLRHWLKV

Usually Ki stands for the equilibrium dissociation constant of an inhibitor or competing ligand from its target. Higher therefore signals weaker binding. In turn, `CN(C)Cc1ccccc1Sc1ccc(I)cc1CO` returned an inhibitory constant (Ki) in series [1] of 0.1 nM.
As usually defined, the logD is the decadic logarithm of the distribution of all forms, ionised or not, between an organic phase and buffer at a given pH. Read a low logD as lower lipophilicity. In series [2], `Cc1ccc(Sc2ccccc2CN(C)C)c(N)c1` yielded a log distribution coefficient (logD) of 2.46. Also, the figures for the inhibitory constant (Ki) in series [3] and in series [4] were over 1000 nM and 325 nM, respectively.
In series [2], `CN(C)Cc1ccccc1Sc1ccc(I)cc1N` displayed a logD of 2.52.
Take `CNCc1ccccc1Sc1ccc(C)cc1NCc1ccc(F)cc1`: the Ki in series [5] is over 100 nM; in series [3], over 2000 nM; in series [4] it was over 1000 nM.
In the case of `CNCc1ccccc1Sc1ccc(C)cc1NC(=O)c1ccc(F)cc1`, the Ki was over 500 nM in series [5], over 1000 nM in series [3] and over 2500 nM in series [4].
For `CN(C)Cc1ccccc1Sc1ccc(Br)cc1NC(=O)c1ccc(F)cc1`, in series [6], the affinity, expressed as Ki, was 8 nM.
The compound `CN(C)Cc1ccccc1Sc1ccccc1NC(=O)c1ccc(F)cc1` yielded an inhibition constant (Ki) in series [6] of 34 nM.
Consider `CN(C)Cc1ccccc1Sc1ccc(Cl)cc1NC(=O)c1ccc(F)cc1`, for which the Ki in series [6] was 0.9 nM. This Ki lies about 38-fold lower than the previous one.
Turning to `Cc1ccc(Sc2ccccc2CN(C)C)c(NCc2ccc([N+](=O)[O-])cc2)c1`, the inhibition constant (Ki) was 60 nM in series [5], over 1000 nM in series [3] and over 1900 nM in series [4].
Turning to `Cc1ccc(Sc2ccccc2CN(C)C)c(NCc2ccc(F)cc2)c1`, the inhibitory constant (Ki) in series [5] is 10.1 nM; in series [3] it was over 1500 nM; in series [4] it was over 1200 nM. The chromatographic logD in series [7] came to 4.7.
`Cc1ccc(Sc2ccccc2CN(C)C)c(NC(=O)c2ccc([N+](=O)[O-])cc2)c1`: the inhibition constant (Ki) in series [5] is over 100 nM; in series [3], over 1000 nM; in series [4] it was over 1000 nM.
As for `CN(C)Cc1ccccc1Sc1ccc(I)cc1NC(=O)c1ccc(F)cc1`, the Ki in series [6] was determined as 193 nM.
Consider `Cc1ccc(Sc2ccccc2CN(C)C)c(NC(=O)c2ccc(F)cc2)c1`, for which the inhibitory constant (Ki) was 14.3 nM in series [5], over 1000 nM in series [3] and over 5200 nM in series [4]. The chromatographic logD in series [7] stood at 2.99.
